PglD inh: inhibitors of Campylobacter jejuni PglD acetyltransferase | inhibition, % at 12.5 µM | purified PglD enzyme, DTNB colorimetric CoA detection | 360,000 tested, 0.098% active | AID 602405; in the data active = inhibition above about 16%, passing the limit was not always enough; inconclusive = no clear call, values can overlap the other calls
DENV2 CPE: protects cells from dengue virus 2 cytopathic effect; 350,000 tested, 1.7% active; CPE inhibition, % at 9.99 µM; DENV2-infected cells, cytopathic effect rescue, plate reader; in the data active = CPE inhibition above about 20%, passing the limit was not always enough; inconclusive = no clear call, values can overlap the other calls; tested in BHK-21 cells;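 also: 0% = median of neutral control wells and 100% = median of positive control wells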
E-sel inducer: E-selectin induction on HUVECs. P16581. HUVEC E-selectin immunofluorescence imaging; normalized: neutral wells 0, TNF-alpha wells 100. activation, % at 7.58 µM. 260,000 tested, 0.37% active. AID 686992;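 active = mean E-selectin-positive cell signal at least 10% of the positive control, reached in at least 60% of replicates, without over 20% cell loss; inconclusive = no rule given, readout overlaps actives, possibly toxicity-flagged; inactive = the rest, including those meeting only one limit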
Target sequence (P16581 whole entry, looked up): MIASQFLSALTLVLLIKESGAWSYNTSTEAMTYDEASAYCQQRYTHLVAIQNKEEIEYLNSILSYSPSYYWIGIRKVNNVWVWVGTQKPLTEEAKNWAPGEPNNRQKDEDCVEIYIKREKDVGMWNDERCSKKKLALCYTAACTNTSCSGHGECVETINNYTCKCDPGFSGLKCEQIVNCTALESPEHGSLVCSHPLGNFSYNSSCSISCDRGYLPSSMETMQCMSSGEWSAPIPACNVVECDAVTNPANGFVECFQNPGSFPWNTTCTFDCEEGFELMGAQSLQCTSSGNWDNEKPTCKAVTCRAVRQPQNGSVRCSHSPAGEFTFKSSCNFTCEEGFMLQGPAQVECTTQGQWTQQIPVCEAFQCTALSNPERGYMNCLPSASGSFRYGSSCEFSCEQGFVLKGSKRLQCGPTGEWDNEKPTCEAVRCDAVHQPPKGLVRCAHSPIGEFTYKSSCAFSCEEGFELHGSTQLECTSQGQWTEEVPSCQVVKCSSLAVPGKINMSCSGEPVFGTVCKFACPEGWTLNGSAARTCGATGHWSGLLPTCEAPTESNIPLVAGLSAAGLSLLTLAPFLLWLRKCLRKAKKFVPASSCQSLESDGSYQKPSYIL
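Read-out basis: % PE-positive cells; Test system: HUVEC primary endothelial cells; Technique: immunofluorescence imaging; Dosing: single-point compound dose.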
Statin myotox sup: suppressors of simvastatin-induced myotoxicity in C2C12 myotubes; rescue of ATP level, % at 7.49 µM; 330,000 tested, 0.78% active; AID 602340; ATP luminescence, 48 h; scaled: DMSO 0, geranylgeraniol control 100;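 active = mean ATP rescue above about 67%, or every replicate alone reaching that limit, limit read from the data, passing the limit was not always enough; inconclusive = no clear call, values can overlap the other calls; inactive = mean under the limit and some replicate under it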;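 also: myotubes were challenged with 10 µM simvastatin during compound exposure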
FGF22 binding: FGF22 (human) thermal shift binding | Q9HCT0 | recombinant FGF22 thermal shift, SYPRO orange fluorescence; percent of sucrose octasulfate shift, DMSO zero | activity (Tm shift, normalised), % at 9.99 µM | 340,000 tested, 1.5% active | AID 651658;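 active = mean Tm shift, scaled 0 neutral to 100 positive control, at about 1.3% or above, every replicate too, limit read from the data; inconclusive = no clear call, values can overlap the other calls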
Xi reactivation: X-chromosome reactivation activator; XiGFP mouse fibroblasts, % GFP-positive cells imaging, 3 d; cells co-treated with 5-aza-dC sensitizer; scaled so ellipticine positive control = 100%; 360,000 tested, 0.055% active; activation, % at 7.58 µM; AID 743238;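 active = mean normalized replicate activation at least 10% and every replicate at or above 10%; inconclusive = only one of the two criteria met; inactive = mean below 10% and not all replicates reach 10%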;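 also: 0% = median of on-plate neutral control wells and 100% = ellipticine 6 µM median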
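Material: XiGFP fibroblasts, SV40-immortalized. Buffer or medium: DMEM plus 5-aza-dC sensitizer. Compound: single concentration per compound, delivered by pin transfer. Times: 3 days compound exposure. Controls: ellipticine 6 µM.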
* hit, by the source's call; ? = inconclusive; nt = no result given. Hits are enriched below; roughly 3.3% of the tested compounds scored in any of these assays.

SMILES	PglD inh	DENV2 CPE	E-sel inducer	Statin myotox sup	FGF22 binding	Xi reactivation
COCC(=O)Nc1ccc2c(c1)[C@H]1C[C@@H](CC(=O)NC3CCCCC3)O[C@H](CO)[C@H]1O2	1.6	32.5*	2.5	1.3	0.2	0.4
CCC(=O)N1CC2(C1)[C@@H](c1ccccc1)[C@@H](CO)N2C(=O)c1cccnc1	nt	29.2*	0.1	nt	-0.3	-0.1
Cc1cs/c(=N\N=C\c2ccccc2)n1Cc1ccco1	-8.9	nt	-0.1	nt	nt	0.1
Cc1ccccc1CN1CCNC(=O)C1CC(=O)O (stereo not given)	-0.3	32.9*	0.1	nt	-0.1	-0.1
O=C(C[C@H]1CC[C@@H](NC(=O)Nc2cc(F)ccc2F)[C@@H](CO)O1)Nc1ccccc1	-1.8	5.7	0.2	2.1	0.2	0.3
C[C@@H]1CN([C@H](C)CO)C(=O)c2cc(-c3ccc(C#N)cc3)cnc2O[C@H]1CN(C)C(=O)Nc1ccc(C(F)(F)F)cc1	1.3	nt	-0.1	2.8	-0.1	0.3
COc1ccc(S(=O)(=O)N(C)C[C@@H]2Oc3ccc(NC(=O)C4CCCCC4)cc3C(=O)N([C@@H](C)CO)C[C@H]2C)cc1	0.0	-2.5	0.2	-22.5	0.1	-0.8
CCCNC(=O)C[C@H]1CC[C@@H]2[C@H](COc3ccc(NC(=O)c4cccc(C(F)(F)F)c4)cc3C(=O)N2C)O1	-0.3	nt	0.4	-0.8	nt	0.3
Cc1cc(C(C)(C)C)cc(C)c1S(=O)(=O)N1CC(=O)Nc2ccccc21	-3.2	-5.6	0.7	nt	1.5*	-0.2
C[C@@H]1CN([C@@H](C)CO)C(=O)c2cc(NS(=O)(=O)c3cccs3)ccc2O[C@@H](C)CCCCO[C@@H]1CN(C)S(=O)(=O)c1ccc(F)cc1	2.3	-16.8	-0.3	nt	-1.1	-0.1
C[C@H]1CN([C@@H](C)CO)C(=O)c2cccc(NS(=O)(=O)c3ccc(F)cc3)c2O[C@H]1CN(C)Cc1ccc(C(=O)Nc2ccccc2N)cc1	nt	22.0*	1.1	nt	-0.2	0.5
C/C=C/c1ccc2c(c1)O[C@@H](CN(C)C(=O)COC)[C@@H](C)CN([C@H](C)CO)S2(=O)=O	-1.6	5.5	-0.4	-2.6	-0.1	0.5
N#Cc1ccc(OCC(=O)N/N=C(\CCC(=O)O)c2cccs2)cc1	nt	-4.4	nt	nt	43.4*	0.0
CN1C(=O)c2cc(NC(=O)Cc3ccccc3)ccc2OC[C@@H]2O[C@@H](CC(=O)NCC3CC3)CC[C@H]21	2.2	?	0.1	-10.5	-0.3	0.3
CC1(C)OC2CCN3C(C(O)COS3(=O)=O)C2O1 (stereo not given)	-1.2	130.9*	nt	-2.4	0.0	0.1
CN(C)S(=O)(=O)c1cccc(C(=O)OCC(=O)NCc2ccc3c(c2)OCO3)c1	-1.5	-7.1	nt	-1.8	42.9*	0.0
C[C@H](CO)N1C[C@H](C)[C@@H](CN(C)C(=O)NC2CCCCC2)Oc2ccc(NC(=O)CCCCCC(=O)Nc3ccccc3N)cc2C1=O	nt	nt	0.2	nt	-0.1	-0.5
CCOc1ccccc1N1CCN(C(=O)c2cc(S(=O)(=O)N3CCCCC3)ccc2C)CC1	4.6	-6.4	-1.5	-15.2	-0.1	0.0
CCC1(c2ccccc2)NC(=O)N(CC(=O)Nc2ccccc2C(=O)N2CCCCC2)C1=O (stereo not given)	-2.0	34.8*	1.1	-8.7	nt	-0.1
C[C@@H]1CCCCO[C@@H](CN(C)C(=O)Nc2ccc3c(c2)OCO3)[C@H](C)CN([C@@H](C)CO)C(=O)c2cc(NC(=O)c3ccccc3)ccc2O1	-0.1	0.7	-0.1	nt	-0.5	0.4
COc1cccc(CNC(=O)CN2C(=O)COc3ccc(S(=O)(=O)N4CCCCCC4)cc32)c1	-2.3	-6.1	42.8*	-7.2	-0.1	0.0
CC(C)NC(=O)N(C)C[C@H]1Oc2c(NC(=O)C3CC3)cccc2C(=O)N([C@H](C)CO)C[C@H]1C	6.1	42.2*	-3.9	-36.8	0.3	-0.5
COc1ccc(S(=O)(=O)N[C@H]2CC[C@@H](CC(=O)NCCc3ccncc3)O[C@@H]2CO)cc1	-1.6	11.1	-1.6	-0.7	0.7	-0.3
COc1ccc(NC(=S)NCc2ccc3c(c2)OCO3)cc1	0.4	7.8	nt	-24.3	43.2*	0.0
C[C@@H]1CN([C@H](C)CO)C(=O)Cc2cc(NS(=O)(=O)c3ccccc3)ccc2O[C@@H]1CN(C)Cc1ccc(C(F)(F)F)cc1	-0.5	7.2	46.6*	37.0	0.0	0.3
SMILES	PglD inh	DENV2 CPE	E-sel inducer	Statin myotox sup	FGF22 binding	Xi reactivation
Cc1cc(C(=O)Nc2cccc3c2O[C@@H](CN(C)Cc2ccc(C(F)(F)F)cc2)[C@H](C)CN([C@@H](C)CO)C3=O)n(C)n1	1.6	5.5	-10.1	-3.5	1.1	0.0
COc1ccc(NC2=Nc3ccccc3N3C2=Nc2c(c(C)nn2-c2ccc(C)cc2)C3c2cccnc2)cc1 (stereo not given)	nt	nt	nt	37.6	nt	nt
C[C@H]1CCCCO[C@H](CN(C)C(=O)CCC(F)(F)F)[C@@H](C)CN([C@@H](C)CO)C(=O)c2cc(NS(=O)(=O)c3ccc(F)cc3)ccc2O1	0.9	10.6	nt	nt	-0.7	0.1
Cc1ccc(S(=O)(=O)N(C)C[C@H]2OCCCC[C@@H](C)Oc3ccc(NC(=O)CCCN(C)C)cc3C(=O)N([C@@H](C)CO)C[C@H]2C)cc1	5.1	-3.0	nt	nt	-0.5	0.1
COc1ccc(-c2cc(C(F)(F)F)c(C#N)c(SCC(=O)O)n2)cc1	nt	2.4	nt	nt	1.1	0.1
C[C@H](NC(=O)C[C@H]1CC[C@H](NC(=O)c2cccnc2)[C@@H](CO)O1)c1ccccc1	-1.9	2.5	0.0	-0.7	-0.1	-0.3
C[C@H](NC(=O)[C@@H]1CCCN1C(=O)OC(C)(C)C)c1ccccc1	nt	76.0*	-0.1	nt	-0.1	0.0
C[C@@H]1CCCCO[C@H](CN(C)C(=O)Nc2ccc(C(F)(F)F)cc2)[C@H](C)CN([C@H](C)CO)C(=O)c2cc(NS(=O)(=O)c3ccccc3)ccc2O1	-0.7	77.3*	0.0	nt	-0.1	0.5
Nc1cccc(S(=O)(=O)c2ccc(N)c(N)c2)c1	nt	1.3	nt	nt	43.4*	0.0
COc1cc(C(=S)N2CCCCC2)ccc1OCC(=O)N1CCCC1	-6.3	nt	nt	-9.5	nt	nt
CCCNC(=O)C[C@@H]1CC[C@H]2[C@@H](COc3ccc(NC(=O)c4cccc(C(F)(F)F)c4)cc3C(=O)N2C)O1	-1.4	24.1*	0.1	3.0	-0.3	0.2
C[C@@H]1CN([C@@H](C)CO)C(=O)Cc2cc(NC(=O)Nc3ccc4c(c3)OCO4)ccc2O[C@H]1CN(C)Cc1ccc(C(=O)Nc2ccccc2N)cc1	-1.6	2.6	0.2	-4.6	-0.1	-0.3
CCOC(=O)[C@]12CCC=C1N(Cc1ccc(Cl)cc1Cl)C(=O)[C@H](CC(=O)NCc1cccc(C(F)(F)F)c1)C2	nt	6.6	nt	nt	1.4*	0.2
Cc1noc(C)c1S(=O)(=O)Nc1cccc2c1O[C@H](CN(C)C(=O)NC1CCCCC1)[C@H](C)CN([C@H](C)CO)C2=O	-2.2	-2.1	nt	3.3	0.0	-1.1
C[C@H](CO)N1C[C@H](C)[C@@H](CN(C)C(=O)Nc2ccc(C(F)(F)F)cc2)OCCCC[C@H](C)Oc2ccc(NS(=O)(=O)c3cccs3)cc2C1=O	-0.4	93.6*	0.1	-5.9	-0.1	0.1
NS(=O)(=O)c1cccc(NC(=O)COC(=O)Cc2ccc(S(=O)(=O)N3CCOCC3)s2)c1	-2.7	2.7	nt	10.3	0.1	139.9*
CCCNC(=O)C[C@@H]1CC[C@H]2[C@@H](COc3ccc(NC(=O)c4cccc(OC)c4)cc3C(=O)N2C)O1	0.4	46.0*	0.0	-2.3	-0.2	0.2
C[C@H]1CCCCO[C@H](CN(C)C(=O)NC2CCCCC2)[C@@H](C)CN([C@@H](C)CO)C(=O)c2cc(NS(=O)(=O)c3ccc(F)cc3)ccc2O1	-0.4	23.9*	nt	nt	-0.1	-0.1
COc1ccc([C@@H]2CC=C(C(=O)O)[C@H](c3ccccc3F)N2S(=O)(=O)c2ccc(C)cc2)cc1OC	-1.6	35.6*	-0.1	5.1	-0.1	0.3
C[C@H](CO)N1C[C@H](C)[C@@H](CN(C)Cc2ccc3c(c2)OCO3)OCCCC[C@H](C)Oc2ccc(NS(=O)(=O)c3ccc(Cl)cc3)cc2C1=O	5.5	-6.3	nt	nt	nt	0.3

Assay outcomes: PubChem, Broad Institute
